Data: the array DNA melting data of Ke et al. (doi:10.1101/2024.01.08.574731)

Legend:
[1] = melting temperature; fluorescence melt of hairpins on a sequencing array, two-state fit, raised by 9.35 °C to match UV melts; conditions: sodium 0.088 M
How it was run: (§1)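 Folding enthalpy and melting temperature come from bootstrapped two-state fits to Cy3 fluorescence of library hairpins carrying annealed Cy3 and quencher oligos on a sequenced MiSeq flow cell. Imaging was done in 50 mM Na-HEPES pH 8.0, 25 mM NaCl, stepping by 2.5 °C up to 60 °C, and signals were normalised to pre-quench Cy3 and to control constructs. Results of four replicates were combined by inverse variance, and fitted temperatures were raised by 9.35 °C to match UV melts.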

[2] = folding enthalpy; higher = less favourable; fluorescence melt of hairpins on a sequencing array, two-state fit; conditions: sodium 0.088 M
How it was run: as §1

Sequence	Tm [1] [°C]	folding enthalpy [2] [kcal/mol]
GCATAGCGAAAGCTTAGC ((..(((....)))..))	41.6	-16.2
GGCAACGAAAGTTTTGCC ((((((....)))..)))	44.9	-26
GAATACGGAAACGTACTC ((.((((....)))).))	28.4	-9.11
GTAGGAGCGAAAGCTTAC (((..(((....))))))	31.2	-11.2
GACTCTCCGAAAGGAGTC (((..(((....))))))	35.3	-9.54
GCGGCGCGAAAGCCTCGC (((..((....))..)))	55.8	-18.6
GATCTGCGGGCAGATC ((((((....))))))	60.7	-42.9
GTAAAACCGAAAGGTTAC (((..(((....))))))	31	-14.9
GGGGACGCGAAAGCGCCC (((..(((....))))))	60	-12.9
GACGCGGGAAACCACGCC (.((.((....)).)).)	34.6	-12.4
GAAAAGGGAAACCTTTTC (((((((....)))))))	50.6	-38.8
GCGGTATGCCGC ((((....))))	63	-33.6
GCTTACCGAAAGGTCAGC (((.(((....))).)))	50.3	-27.8
GATCAGCCAACTGATC ((((((....))))))	49.6	-33.8
GCTATTCCGAAAGGAAGC (((..(((....))))))	32.9	-14.7
GTCCACCGAAAGGTGAC (((.(((....))))))	46.1	-12.5
GACGGCGAAAGCCTTGTC ((((((....)))..)))	43.9	-12.3
GATCTCGCTGGAGATC ((((((....))))))	54.3	-36.8
GCTACAGGAAACTGCAGC (((.(((....))).)))	44.5	-28.3
GATCGTTGTGACGATC ((((((....))))))	60.2	-41
GATCGTCCGGACGATC ((((((....))))))	62.8	-52.6
CGAAACGGAAACGTCTCG (((.(((....))).)))	39	-27.3
GCCGCGCGAAAGCGATGC ((..(((....)))..))	45.3	-15.2
GCAGAGCGAAAGCTTAGC ((..(((....)))..))	41.7	-17.5

Sequence	Tm [1] [°C]	folding enthalpy [2] [kcal/mol]
GCGTTGGGACGC ((((....))))	55.2	-24.9
GCCCTTGCGAAAGCAGGC (((..(((....))))))	43.8	-14.7
GCTGTGCGAAAGCGGAGC (((..((....))..)))	54.9	-22
GGTGATGGAAACATCGCC ((.((((....)))).))	55.6	-45.2
GTCAGACCGAAAGGTGAC (((..(((....))))))	44.4	-21.4
GATCGGCGAAAGCCTATC (((.(((....))).)))	39.9	-19.2
GCAAAGCGAAAGCTCCGC ((..(((....)))..))	29	-11.4
GAGCGCGAAAGCGACTC ((((((....))).)))	60.3	-16.9
GGGAATCGAAAGATGCCC (((.(((....))).)))	54.6	-44.3
TGCCAGAAATGGCA (((((....)))))	55.1	-16.5
CAGTCGAAAGACTG (((((....)))))	61.4	-27.2
GCGAGAGCTCGC ((((....))))	52.5	-12.8
GTCCAGTCGAAAGACGAC (((..(((....))))))	34.8	-15
GGGAGCTCGAAAGAGCCC (((..(((....))))))	57.2	-11.2
GCGCCAGGAAACTGGTGC ((.((((....)))).))	65	-30.6
GTTGGAGGAAACTCCAGC (.(((((....))))).)	47.6	-21.1
GATCCGTGTCCGGATC ((((((....))))))	57.5	-34
GCCGAACGAAAGTTTGGC (((.(((....))).)))	66	-35.2
GGCTATCGAAAGATCGCC (((.(((....))).)))	50.6	-30.8
GCGGTCGCCGC ((((...))))	60.6	-5.62
GCGGTCACGAAAGTGCGC (((..(((....))))))	52.1	-29.4
GATCGCTAGCGCGATC ((((((....))))))	66.5	-34
GTAATCGGAAACGATTAC (((((((....)))))))	56.4	-42.4
GCATCTGGAAACAAATGC ((((.((....)).))))	32.6	-21.8

Sequence	Tm [1] [°C]	folding enthalpy [2] [kcal/mol]
GGGGGTGGAAACGCTCCC (((.(.(....).).)))	47.1	-25.9
GCCCACGGAAACGCGGGC ((((.((....)).))))	62.3	-47.5
GAACAGGAAACTGTTC ((((((....))))))	52.9	-38.4
GATCGCTAAGCGATC ((((((...))))))	67.9	-33.5
GTGCCCGAAAGGGGTCAC ((((((....)))..)))	48.6	-15.7
GATATGGGAAACCACATC (((.(((....))).)))	28.4	-15
GATTGCGAAAGCATGATC ((((((....)))..)))	36.3	-11.6
GGTGCCGAAAGGCATACC ((((((....)))..)))	48.2	-11.6
GATCAAGATTTGATC ((((((...))))))	40.7	-29.6
GCAGTCCGAAAGGAGTGC (((.(((....))).)))	65.8	-47.7
GGCATACGAAAGTAGCC (((.(((....))))))	52.7	-24.4
GGCCTCGGAAACGAAGCC (((.(((....))).)))	47.8	-30.8
GCCGATGGAAACATCAGC ((.((((....)))).))	41.5	-24.5
GTTATGCGAAAGCACAAC (((.(((....))).)))	40.4	-20.3
GATCCGCGAAAGCGAATC (((.(((....))).)))	49.2	-20.2
GCTAAGCGAAAGCCTCGC ((.(.((....)).).))	29	-10.7
GGCCCCGGAAACGGGACC ((.((((....)))).))	59	-25.8
GATCGGTCCCCGATC ((((((...))))))	57.4	-44.8
GATCGTCGACACGATC ((((((....))))))	52.2	-43.9
GCGGAGCGAAAGCGCTGC ((.(.((....)).).))	57.1	-15.2
GCTAAGCGAAAGCTCGGC ((..(((....)))..))	39.7	-19.7
GATTTCGGAAACGAAATC (((((((....)))))))	58.1	-41.2
GAGACCGGAAACGATCTC ((((.((....)).))))	42	-31.9
GACGGAGGAAACTCCGCC (.(((((....))))).)	48.2	-14.9

Sequence	Tm [1] [°C]	folding enthalpy [2] [kcal/mol]
ATGGTGAAAACCAT (((((....)))))	47.1	-21.6
GGCGCAGGAAACTACGCC ((((.((....)).))))	53.5	-39
GGTATAGGAAACTGTACC ((((.((....)).))))	43	-31.3
GCGTTTTCACGC ((((....))))	54.2	-24.6
GGACTTGCGAAAGCATCC (((..(((....))))))	26.3	-9.43
GGTAAACCGAAAGGTACC (((..(((....))))))	40.1	-20.2
AAGTTGAAAAACTT (((((....)))))	35.4	-10.6
GATCTCTCCGGAGATC ((((((....))))))	56.2	-39.6
GCTCAGCGAAAGCCAAGC (((..((....))..)))	41	-16.4
GTACCCTCGAAAGAGTAC (((..(((....))))))	25.2	-10.6
GGGCAAGGAAACCTGCCC (((((.(....).)))))	57.5	-37.7
GCAACAGAAATGTTGC ((((((....))))))	56.6	-40.1
CGGGGACGGAAACGTCCG (((..(((....))))))	50.2	-7.9
TCAGGGAAACCTGA (((((....)))))	41.8	-22.8
GCCAACGAAAGTTAAGGC ((((((....)))..)))	45.8	-25.6
GGAGGCGAAAGCCTCTCC ((((((....)))..)))	54.2	-8.68
GCTGTCGAAAGACGGAGC ((((((....)))..)))	42.9	-18.1
CGGTCGGAAACGAGCCCG ((((((....)))..)))	37.5	-14
GTTTGAGGAAACTTAGAC ((.(.((....)).).))	32.3	-13.5
GTCCATCGAAAGATGAC (((.(((....))))))	42.5	-16.9
GATCAGGGACCTGATC ((((((....))))))	54.3	-50.5
